Experimental data reported in ChEMBL document CHEMBL1121506, “Evaluation of rotenone and related compounds as antagonists of slow-reacting substance of anaphylaxis” (J Med Chem, 1980).
In brackets after ≈: the same amount, converted by molar mass.

Columns and labels:
Cavia porcellus [1] = species on record: Cavia porcellus; assay: Compound was evaluated for the inhibitory activity against Histamine in guinea pig ileum; format: functional; design: concentration or dose not given beside the values
Cavia porcellus [2] = species on record: Cavia porcellus; assay: Compound was evaluated for the inhibitory activity against slow reacting substance of anaphylaxis (SRS-A) of guinea pig ileum; format: functional, organism-based
How it was run: (§1)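 Guinea pig ileum strip in Tyrode's solution at 37 °C, aerated with 95% O2-5% CO2. SRS-A came from rat peritoneal shock fluid after passive peritoneal anaphylaxis, and its specificity was checked against atropine (5 × 10^-7 M) and mepyramine (10^-6 M). The SRS-A dose was set to give ca. 60% of maximal contraction. Antagonist was added 2 min before challenge; percent inhibition was read, and IC50 was interpolated from dose-response curves.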

Cavia porcellus [3] = assay: Compound was evaluated in vivo for collapse time in guinea pig anaphylaxis model at dose 10 mg/kg; format: functional
How it was run: (§2)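 Guinea pigs were sensitized with 10% ovalbumin (1 mL s.c. plus 1 mL i.p.), and about 4 weeks later received the antagonist orally. They were then exposed to aerosolized ovalbumin, with collapse time as the endpoint and no collapse within 6 min taken as maximal protection. Groups (4–15 animals) were compared with controls by one-way ANOVA and Dunnett's test after Bartlett's test.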

Cavia porcellus [4] = species on record: Cavia porcellus; assay: Compound was evaluated for the inhibitory activity against Acetylcholine in guinea pig ileum; format: functional; design: concentration or dose not given beside the values
Cavia porcellus [5] = species on record: Cavia porcellus; assay: Compound was evaluated for the inhibitory activity against Serotonin in guinea pig ileum; format: functional
Cavia porcellus [6] = assay: Compound was evaluated in vivo for collapse time in guinea pig anaphylaxis model at dose 5 mg/kg; format: functional; how it was run: as §2
Cavia porcellus [7] = species on record: Cavia porcellus; assay: Compound was evaluated for the inhibitory activity against slow reacting substance of anaphylaxis (SRS-A) of guinea pig ileum;NA denotes not active; format: functional, organism-based; how it was run: as §1
Cavia porcellus [8] = species on record: Cavia porcellus; assay: Compound was evaluated for the inhibitory activity against slow reacting substance of anaphylaxis (SRS-A) of guinea pig ileum;NA means not active; format: functional, organism-based
How it was run: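 Guinea pig ileum strip in Tyrode's solution at 37 °C, aerated with 95% O2-5% CO2. SRS-A came from rat peritoneal shock fluid after passive peritoneal anaphylaxis, dosed to give ca. 60% of maximal contraction. Atropine (5 × 10^-7 M) and mepyramine (10^-6 M) checks were run. Antagonist was added 2 min before SRS-A challenge, and percent inhibition recorded. IC50 was interpolated from two or at least three dose-response curves.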

IC50 (Cavia porcellus [8])	SMILES	Inhibition (Cavia porcellus [1]) [%]	IC50 (Cavia porcellus [2]) [µg/mL]	Collapse time (Cavia porcellus [3]) [s]	Inhibition (Cavia porcellus [4]) [%]	Inhibition (Cavia porcellus [5]) [%]	Collapse time (Cavia porcellus [6]) [s]	IC50 (Cavia porcellus [7])
–	C=C(C)[C@H]1Cc2c(ccc3c2O[C@H]2COc4cc(OC)c(OC)cc4[C@H]2C3=O)O1	28	0.0247 (≈ 0.0626 µM)	240	11	87	–	–
–	C=C(C)[C@H]1Cc2c(ccc3c2OC2COc4cc(OC)c(OC)cc4C2/C3=N/O)O1 (stereo not given in full)	–	0.4 (≈ 0.977 µM)	248	–	–	–	–
–	C=C(C)[C@H]1Cc2c(ccc3c(=O)c4c(oc23)COc2cc(OC)c(OC)cc2-4)O1 [DEHYDROROTENONE]	0	–	248	0	–	216	Not Active
Not Active	C=C(C)[C@H]1Cc2c(ccc(C(=O)Cc3cc(OC)c(OC)cc3OCC(=O)O)c2O)O1	0	–	167	0	–	–	–
–	CCCc1c(OCC(O)COc2ccc3c(=O)cc(C(=O)[O-])oc3c2CCC)ccc(C(C)=O)c1O.[Na+] (stereo not given) [FPL-55712 SODIUM SALT]	0	0.042	253	0	0	–	–
–	COc1cc2c(cc1OC)[C@@H]1C(=O)c3ccc4c(c3O[C@@H]1CO2)C[C@H](C(C)C)O4	29	0.0238 (≈ 0.06 µM)	–	25	60	–	–
–	C=C(C)[C@H]1Cc2c(ccc3c2OC2COc4cc(OC)c(OC)cc4C2/C3=N/OC(C)=O)O1 (stereo not given in full)	–	0.4 (≈ 0.886 µM)	–	–	–	–	–
–	C=C(C)[C@H]1Cc2c(ccc3c2OC2COc4cc(OC)c(OC)cc4C2/C3=N/OC(=O)OCC)O1 (stereo not given in full) [O-CARBETHOXY ROTENONE OXIME]	–	0.4 (≈ 0.831 µM)	–	–	–	–	–
Not Active	C=C(C)[C@H]1Cc2c(ccc3c2OC2COc4cc(OC)c(OC)cc4C2(OC(C)=O)C3=O)O1 (stereo not given in full) [ACETYLROTENOLENE]	0	–	–	0	–	–	–
–	COc1cc2c(cc1OC)[C@]1(O)C(=O)c3ccc4c(c3O[C@@H]1CO2)C=CC(C)(C)O4 [TEPHROSIN]	–	0.2 (≈ 0.487 µM)	–	–	–	–	–
–	COc1cc2c(cc1OC)[C@@H]1C(=O)c3ccc4oc(C(C)C)cc4c3O[C@@H]1CO2 [ISOROTENONE]	30	0.062 (≈ 0.157 µM)	211	28	–	–	–
–	C=C(C)[C@H]1Cc2c(ccc3c2O[C@@H]2COc4cc(OC)c(OC)cc4[C@@H]2C3=O)O1 [ROTENONE]	38	0.0155 (≈ 0.0393 µM)	–	15	92	288	–
